Data taken from ChEMBL document CHEMBL4732158, “Bicyclic Ligand-Biased Agonists of S1P: Exploring Side Chain Modifications to Modulate the PK, PD, and Safety Profiles” (J Med Chem, 2021).

What was measured:
Rattus norvegicus [1] = assay: Reduction in circulating lymphocytes count in Lewis rat at 1 mg/kg, po measured at 4 hrs by hematology analyzer based analysis; type: functional; design: scale not given: the % may be the effect or the level left
In short: (§1)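 Lewis rats (n = 2−4) dosed orally at 0.5, 1, 2 or 5 mg/kg; blood parent and phosphate metabolite concentrations and lymphocyte counts taken 4 and 24 h post-dose; phosphate-to-parent ratio from 24 h levels; significance versus vehicle by ANOVA with Dunnett's test.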

[2] = Drug concentration in Lewis rat blood assessed as concentration of parent compound at 1 mg/kg, po measured at 4 hrs by LC-MS/MS analysis; type: ADME, organism-based; settings: read-out: Ct; for concentration at 4 h: Lewis, blood; for concentration: in vivo, 1 mg/kg, 4 h; in short: as §1
[3] = Reduction in circulating lymphocytes count in Lewis rat at 1 mg/kg, po measured at 24 hrs by hematology analyzer based analysis; type: organism-based; design: scale not given: the % may be the effect or the level left; settings: in vivo; in short: as §1
[4] = Drug metabolism in Lewis rat blood assessed as concentration of parent compound at 1 mg/kg, po measured at 24 hrs by LC-MS/MS analysis; type: ADME, organism-based; settings: read-out: Ct; for concentration at 24 h: Lewis, blood; for concentration: in vivo, 1 mg/kg, 24 h; in short: as §1
[5] = Half life in Lewis rat at 1 mg/kg, po measured at 4 to 72 hrs; type: ADME, organism-based; settings: in vivo, time 4-72 hrs
In short: (§2)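 Half-life estimated from oral-dosing blood PK profiles in Lewis rats sampled at four time points: 4, 24, 48 and 72 h.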

[6] = Cardiotoxicity in human iPSC derived cardiomyocytes assessed as change in heart rate at 1 nM measured over 2 hrs by multi-electrode array relative to control; type: toxicity, cell-based; settings: stem cell-derived cardiomyocyte, 0.001 µM
In short: (§3)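 Phosphate metabolite of each compound prepared and tested on cultured human induced pluripotent stem cell-derived cardiomyocytes at 1 and 10 nM; beat rate change averaged over three or more replicates per concentration unless noted (some n = 2).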

[7] = Cardiotoxicity in human iPSC derived cardiomyocytes assessed as change in heart rate at 10 nM measured over 2 hrs by multi-electrode array relative to control; type: toxicity, cell-based; settings: stem cell-derived cardiomyocyte, 0.01 µM; in short: as §3
[8] = Drug metabolism in Lewis rat blood assessed as phosphate ester metabolite to parent ratio at 1 mg/kg, po measured at 24 hrs by LC-MS/MS analysis; settings: in vivo
Rattus norvegicus [9] = assay: Reduction in circulating lymphocytes count in Lewis rat at 2 mg/kg, po measured at 4 hrs by hematology analyzer based analysis; type: functional; design: scale not given: the % may be the effect or the level left
In short: (§4)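 Lewis rats (n = 2−4) dosed orally; whole-blood lymphocyte counts taken 4 h and 24 h after dosing and reduction expressed versus vehicle-treated rats. Significance by ANOVA with Dunnett's test (p < 0.05 vs vehicle). Blood levels of parent and phosphate metabolite measured at the same time points in this PK/PD screen.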

[10] = Drug concentration in Lewis rat blood assessed as concentration of parent compound at 2 mg/kg, po measured at 4 hrs by LC-MS/MS analysis; type: ADME, organism-based; settings: read-out: Ct; for concentration at 4 h: Lewis, blood; in short: as §1
[11] = Reduction in circulating lymphocytes count in Lewis rat at 2 mg/kg, po measured at 24 hrs by hematology analyzer based analysis; type: Functional, organism-based; design: scale not given: the % may be the effect or the level left; settings: in vivo; in short: as §4
[12] = Drug concentration in Lewis rat blood assessed as concentration of parent compound at 2 mg/kg, po measured at 24 hrs by LC-MS/MS analysis; type: ADME, organism-based; settings: in vivo, read-out: Ct; in short: as §1
[13] = Ratio of drug metabolism in Lewis rat blood assessed as phosphate ester metabolite to parent drug at 2 mg/kg, po measured at 24 hrs by LC-MS/MS analysis; type: ADME, organism-based; settings: in vivo; in short: as §1
[14] = Pulmonary toxicity in Lewis rat assessed as fold elevation of BAL protein content at 2 mg/kg, po by chemistry analyzer based analysis relative to control; type: organism-based; settings: in vivo
In short: (§5)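 Lewis rats dosed orally; bronchoalveolar lavage protein measured at study end, expressed as fold over vehicle control.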

[15] = Half life in Lewis rat at 2 mg/kg, po measured at 4 to 72 hrs; type: ADME, organism-based; settings: in vivo, time 4-72 hrs; for half-life: Lewis; in short: as §2
[16] = Pulmonary toxicity in Lewis rat assessed as fold elevation of BAL protein content at 1 mg/kg, po by chemistry analyzer based analysis relative to control; type: organism-based; settings: in vivo; in short: as §5

SMILES	Activity [3] [%]	Activity [6] [%]	Activity [7] [%]	Activity [11] [%]	Activity (Rattus norvegicus [1]; 1 mg/kg, 4 h) [%]	fold change (FC) [16]	concentration [4] [nM]	other results
CCC/C=C/CC1CCc2cc([C@H]3CC[C@](N)(CO)C3)ccc2C1 (single isomer, unassigned)	62	-9.6	-23	–	–	–	–	Activity (Rattus norvegicus [1]): 10%; concentration at 4 h [2]: 31 nM; concentration at 24 h [4]: 51 nM; half-life [5]: 62 h; Ratio [8]: 2.3
CCC/C=C\CC1CCc2cc([C@H]3CC[C@](N)(CO)C3)ccc2C1 (single isomer, unassigned)	71	-11	-25	–	–	–	–	Activity (Rattus norvegicus [1]): 13%; concentration at 4 h [2]: 10 nM; concentration at 24 h [4]: 14 nM; half-life [5]: 59 h; Ratio [8]: 8.6
CCCCSCC1CCc2cc([C@H]3CC[C@](N)(CO)C3)ccc2C1 (single isomer, unassigned)	–	-14	-25	44	–	–	–	Activity (Rattus norvegicus [9]): 20%; concentration at 4 h [10]: 138 nM; concentration [12]: 110 nM; Ratio [13]: 0.23; fold change (FC) [14]: 1.1
CCSCCCC1CCc2cc([C@H]3CC[C@](N)(CO)C3)ccc2C1 (single isomer, unassigned)	–	-42	-53	74	–	–	–	Activity (Rattus norvegicus [9]): 65%; concentration at 4 h [10]: 190 nM; concentration [12]: 42 nM; half-life [15]: 14 h
COCCCCCC1CCc2cc([C@H]3CC[C@](N)(CO)C3)ccc2C1 (single isomer, unassigned; 23)	–	-20	-40	81	–	–	–	Activity (Rattus norvegicus [9]): 78%; concentration at 4 h [10]: 129 nM; concentration [12]: 51 nM; half-life [15]: 15 h; Ratio [13]: 8.2; fold change (FC) [14]: 1.9
CCCCCOC1CCc2cc([C@H]3CC[C@](N)(CO)C3)ccc2C1 (stereo in doubt; 10a)	78	–	–	–	62	0.94	–	concentration at 4 h [2]: 244 nM; concentration at 24 h [4]: 210 nM; Ratio [8]: 0.86
CCCCCOC1CCc2cc([C@H]3CC[C@](N)(CO)C3)ccc2C1 (stereo in doubt; 10b)	67	-12	-49	–	32	–	240	concentration [2]: 215 nM; Ratio [8]: 0.27
COCCC1CCc2cc([C@H]3CC[C@](N)(CO)C3)ccc2C1 (stereo in doubt; 21a)	–	–	–	12	–	–	–	Activity (Rattus norvegicus [9]): 0%
COCCC1CCc2cc([C@H]3CC[C@](N)(CO)C3)ccc2C1 (stereo in doubt; 21b)	–	–	–	2	–	–	–	–
COCCCCCCC1CCc2cc([C@H]3CC[C@](N)(CO)C3)ccc2C1 (stereo in doubt; 25b)	–	-25	–	79	–	–	–	Activity (Rattus norvegicus [9]; 2 mg/kg, 4 h): 45%; concentration ([10]; in vivo, 2 mg/kg, 4 h, 2 mg/kg, 4 h): 320 nM; concentration [12]: 295 nM; t1/2 ([15]; 2 mg/kg): 26 h; Ratio [13]: 2.5; fold change (FC) [14]: 1.2
CCCCCCOC1CCc2cc([C@H]3CC[C@](N)(CO)C3)ccc2C1 (stereo in doubt; 30a)	82	-39	-40	–	39	1.1	28	concentration [2]: 53 nM
CCCCCCOC1CCc2cc([C@H]3CC[C@](N)(CO)C3)ccc2C1 (stereo in doubt; 30b)	–	–	–	–	20	1.4	417	concentration [2]: 362 nM
CCCCCCCOC1CCc2cc([C@H]3CC[C@](N)(CO)C3)ccc2C1 (stereo in doubt; 33a)	80	–	–	–	13	0.85	54	concentration at 4 h [2]: 32 nM; half-life [5]: 29 h
CCCCCCCOC1CCc2cc([C@H]3CC[C@](N)(CO)C3)ccc2C1 (stereo in doubt; 33b)	–	–	–	–	14	1	25	concentration [2]: 40 nM
